Square brackets hold non-standard residues; d marks the D form. Peptide text beside a SMILES is read from it. ξ: configuration not given here. Dmt = Cc1cc(O)cc(C)c1C[C@H](N)C(=O)O; Tic = O=C(O)[C@@H]1Cc2ccccc2CN1; ξTic = O=C(O)C1Cc2ccccc2CN1
Key:
[1] = target: T1, Delta-type opioid receptor (Mus musculus, UniProt P32300); test: Antagonist activity against deltorphin in mouse vas deferens assay; assay type: functional, tissue-based; settings: read-out: pA2 (converted)
In short: (§1)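 Mouse vas deferens, field-stimulated with supramaximal-voltage bipolar rectangular pulses. Antagonism was scored as a rightward shift of the deltorphin C log(concentration)-response curve and reported as pA2, the negative log molar antagonist concentration that doubles the agonist concentration needed for the original submaximal response.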

[2] = Binding affinity for rat Opioid receptor mu 1
Rattus norvegicus = species on record: Rattus norvegicus; test: Ratio of binding affinities for rat Opioid receptors mu 1 and delta 1
Mu-type opioid receptor [3] = target: T2, Mu-type opioid receptor (Cavia porcellus, UniProt P97266); test: Inhibition of Opioid receptor mu 1 in guinea pig ileum assay; assay type: functional, tissue-based
In short: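 Male guinea pig ileum myenteric plexus-longitudinal muscle, field-stimulated with supramaximal-voltage bipolar rectangular pulses. Inhibition of the electrically evoked twitch was measured, with dermorphin as reference agonist. IC50 was taken from concentration-response curves, mean ± SE of at least five to six fresh tissues.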

[4] = Binding affinity for rat Opioid receptor delta 1
In short: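 Rat brain synaptosomes (P2), preincubated to remove endogenous opioids and stored at -80 °C in buffered 20% glycerol. […] Filters were PEI-soaked GF/C, washed thrice in ice-cold buffered BSA. Five to eight doses, duplicates, independent preparations; Ki by Cheng-Prusoff, mean ± SE.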

Mu-type opioid receptor [5] = target: T2, Mu-type opioid receptor; test: Antagonist activity against dermorphin in guinea pig ileum assay; assay type: functional, tissue-based; settings: read-out: pA2 (converted)
In short: as §1, with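 “Male guinea pig ileum myenteric plexus-longitudinal muscle,” for “Mouse vas deferens,”, “dermorphin” for “deltorphin C”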

[6] = target: T1, Delta-type opioid receptor; test: Inhibition of Delta opioid receptor in mouse vas deferens assay; assay type: functional
In short: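 Mouse vas deferens, field-stimulated with supramaximal-voltage bipolar rectangular pulses. Inhibition of the electrically evoked twitch was measured, with deltorphin C as reference agonist. IC50 was taken from concentration-response curves, mean ± SE of at least five to six fresh tissues.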

T2 sequence (P97266 whole entry): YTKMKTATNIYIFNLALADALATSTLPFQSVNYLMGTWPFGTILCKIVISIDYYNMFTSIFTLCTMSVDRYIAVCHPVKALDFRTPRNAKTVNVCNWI
T1 sequence (P32300 whole entry): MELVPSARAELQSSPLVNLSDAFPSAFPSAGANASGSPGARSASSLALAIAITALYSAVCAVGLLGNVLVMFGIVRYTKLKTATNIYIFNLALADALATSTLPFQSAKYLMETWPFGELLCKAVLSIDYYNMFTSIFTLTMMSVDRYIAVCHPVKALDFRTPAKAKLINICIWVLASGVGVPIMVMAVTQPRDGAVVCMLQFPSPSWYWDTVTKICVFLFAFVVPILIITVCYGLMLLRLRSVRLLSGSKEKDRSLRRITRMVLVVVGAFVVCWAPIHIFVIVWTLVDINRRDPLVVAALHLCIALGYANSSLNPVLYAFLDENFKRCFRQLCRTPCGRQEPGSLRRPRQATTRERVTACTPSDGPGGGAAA

Compound | Kb [1] [nM] | Ki [2] [nM] | Ratio (Rattus norvegicus) | IC50 (Mu-type opioid receptor [3]) [nM] | Ki [4] [nM] | Kb (Mu-type opioid receptor [5]) [nM] | IC50 [6] [nM]
Cc1cc(O)cc(C)c1C[C@H](N)C(=O)N1Cc2ccccc2C[C@H]1C(=O)N[C@@H](CC(=O)O)C(N)=O | 7.59 | 2560 | 8.88 | > 10000 | 0.29 |  | 
Cc1cc(O)cc(C)c1C[C@H](N)C(=O)N1Cc2ccccc2C[C@H]1C(=O)N[C@@H](CCC(N)=O)C(=O)O | 1.05 | 465 | 1.43 | > 10000 | 0.32 |  | 
Cc1cc(O)cc(C)c1C[C@H](N)C(=O)N1Cc2ccccc2C[C@H]1C(=O)N[C@H](CCC(=O)O)C(N)=O | 2.29 | 920 | 17.4 |  | 0.05 | < 7940 | 
CC(=O)NCCCC[C@@H](NC(=O)[C@@H]1Cc2ccccc2CN1C(=O)[C@@H](N)Cc1c(C)cc(O)cc1C)C(=O)O | 0.513 | 86.8 | 1.05 | 1500 | 0.08 |  | 
Cc1cc(O)cc(C)c1C[C@H](N)C(=O)N1Cc2ccccc2C[C@H]1C(=O)N[C@H](C)C(=O)O |  |  | 20.4 |  |  |  | 
Cc1cc(O)cc(C)c1C[C@H](N)C(=O)N1Cc2ccccc2C[C@H]1C(=O)NC(CO)C(N)=O (single isomer, unassigned) | 8.51 | 140 | 1.12 | > 10000 | 0.13 |  | 
Cc1cc(O)cc(C)c1C[C@H](N)C(=O)N1Cc2ccccc2C[C@H]1C(=O)NC(CCCCN)C(N)=O (single isomer, unassigned) | 13.5 | 17 | 24 | 7870 | 0.71 |  | 
Cc1cc(O)cc(C)c1C[C@H](N)C(=O)N1Cc2ccccc2C[C@H]1C(=O)N[C@@H](Cc1c[nH]c2ccccc12)C(=O)O (H-[Dmt]-[Tic]-Trp-OH) | 0.269 | 15.7 |  | 1500 | 0.03 |  | 
Cc1cc(O)cc(C)c1C[C@H](N)C(=O)N1Cc2ccccc2C[C@H]1C(=O)NC(CCCN=C(N)N)C(N)=O (single isomer, unassigned) | 126 | 15.1 | 21 | 6600 | 0.73 |  | 
Cc1cc(O)cc(C)c1C[C@H](N)C(=O)N1Cc2ccccc2C[C@H]1C(=O)N[C@H](CC(N)=O)C(=O)O | 5.89 | 4000 | 5.4 | > 10000 | 0.74 |  | 
Cc1cc(O)cc(C)c1C[C@H](N)C(=O)N1Cc2ccccc2CC1C(=O)N[C@@H](Cc1c[nH]c2ccccc12)C(=O)O (some centres undefined) (H-[Dmt]-[ξTic]-Trp-OH) |  |  | 462 |  |  |  | 
Cc1cc(O)cc(C)c1C[C@H](N)C(=O)N1Cc2ccccc2C[C@H]1C(=O)N[C@H](CCC(N)=O)C(=O)O | 1.23 | 562 | 1.25 | > 10000 | 0.45 |  | 
Cc1cc(O)cc(C)c1C[C@H](N)C(=O)N1Cc2ccccc2C[C@H]1C(=O)NC(CO)C(=O)O (single isomer, unassigned) | 1.32 | 2830 | 10.5 | > 10000 | 0.27 |  | 
Cc1cc(O)cc(C)c1C[C@H](N)C(=O)N1Cc2ccccc2C[C@H]1C(=O)NC(Cc1c[nH]cn1)C(=O)O (single isomer, unassigned) | 1.91 | 174 | 1.4 | > 10000 | 0.12 |  | 
Cc1cc(O)cc(C)c1C[C@H](N)C(=O)N1Cc2ccccc2C[C@H]1C(=O)N[C@@H](CCC(=O)O)C(N)=O | < 0.1 | 1360 | 22.6 |  | 0.06 |  | 2500
CC(=O)NCCCC[C@H](NC(=O)[C@@H]1Cc2ccccc2CN1C(=O)[C@@H](N)Cc1c(C)cc(O)cc1C)C(=O)O | 0.0851 | 1050 | 22.4 | > 10000 | 0.04 |  | 
Cc1cc(O)cc(C)c1C[C@H](N)C(=O)N1Cc2ccccc2C[C@H]1C(=O)N[C@H](CC(=O)O)C(N)=O | 7.24 | 367 | 834 | > 10000 | 0.44 |  | 
Cc1cc(O)cc(C)c1C[C@H](N)C(=O)N1Cc2ccccc2C[C@H]1C(=O)N[C@@H](CC(N)=O)C(=O)O | 5.89 | 80.3 | 73 | > 10000 | 1.1 |  | 
Cc1cc(O)cc(C)c1C[C@H](N)C(=O)N1Cc2ccccc2C[C@H]1C(=O)N[C@@H](C)C(=O)O |  | 5820 |  | > 10000 | 0.29 |  | 
Cc1cc(O)cc(C)c1C[C@H](N)C(=O)N1Cc2ccccc2C[C@H]1C(=O)NC(C)C(N)=O (stereo in doubt) | 25.1 | 47.5 | 158 | > 10000 | 0.3 |  | 
Cc1cc(O)cc(C)c1C[C@H](N)C(=O)N1Cc2ccccc2C[C@H]1C(=O)NCC(N)=O (H-[Dmt]-[Tic]-Gly-NH2) | 22.4 | 140 | 559 | > 10000 | 0.25 |  | 

From ChEMBL document CHEMBL1138666, “Direct influence of C-terminally substituted amino acids in the Dmt-Tic pharmacophore on delta-opioid receptor selectivity and antagonism” (J Med Chem, 2004)
